Assay results as given in article PMC9653025 (Drug Design, Development and Therapy, 2022).
Read-outs that look alike come from different tables or passages of the source.

Columns and labels:
[1] = type: in vivo, healthy Chinese subjects; details: single oral 100 mg imrecoxib, plasma
Procedure, shortened: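 Open-label parallel Phase I study in healthy Chinese adults aged 18–85 y, BMI 19–28 kg/m2, 1:1 sex. Single 100 mg tablet of test compound taken orally with 240 mL water after a 4 h fast. EDTA blood drawn predose and 0.5–72 h after dosing; plasma stored at −70°C. Parent compound plus hydroxyl and carboxyl metabolites measured by LC-MS/MS (C18, MRM, acetonitrile precipitation, internal standard). Non-compartmental analysis; group geometric mean ratios with 90% CI.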

[2] = Safety and tolerability; type: in vivo, healthy Chinese subjects
Procedure, shortened: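 Single 100 mg oral tablet given after fasting; subjects kept in a supervised Phase I ward until 72 h post-dose. Tolerability tracked through adverse-event monitoring, physical examinations, haematology, blood biochemistry, urinalysis and 12-lead ECG; clinical laboratory tests run in a CAP-accredited hospital laboratory. Elderly and non-elderly groups assessed in parallel.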

[3] = system: COX-1/COX-2; details: cited from earlier work
[4] = healthy subjects, single oral dose 30, 60, 90 and 200mg imrecoxib; cited from earlier work
[5] = Elderly Group (N=9), single oral 100 mg imrecoxib
[6] = Elderly Group (N=9), single oral 100 mg imrecoxib, subjects (%)
[7] = Non-Elderly Group (N=10), single oral 100 mg imrecoxib
[8] = Non-Elderly Group (N=10), single oral 100 mg imrecoxib, subjects (%)

## CCCN1CC(c2ccc(S(C)(=O)=O)cc2)=C(c2ccc(C)cc2)C1=O [M0, imrecoxib]
[1]; Group A (N=10), non-elderly
  Geometric Mean AUC0-∞: 148 h*ng/m
[1]; Group B (N=9), elderly
  Geometric Mean AUC0-∞: 193 h*ng/m
[1]; elderly (B) / non-elderly (A)
  Geometric Mean Ratio B/A of AUC0-t: 134%
  Geometric Mean Ratio B/A of AUC0-∞: 130%
  Geometric Mean Ratio B/A of Cmax: 139%
[2]; [5]
  All adverse events, Severity Grade I: 2
  Aspartate transaminase increased, Severity Grade I: 1
  Aspartate transaminase increased, Severity Grade II: 0
  Aspartate transaminase increased, Severity Grade III: 0
  Blood bilirubin increased, Severity Grade I: 1
  Blood bilirubin increased, Severity Grade II: 0
  Blood bilirubin increased, Severity Grade III: 0
  Blood glucose increased, Severity Grade I: 0
  Blood glucose increased, Severity Grade II: 0
  Blood glucose increased, Severity Grade III: 0
  White blood cell increased, Severity Grade I: 0
  White blood cell increased, Severity Grade II: 0
  White blood cell increased, Severity Grade III: 0
[2]; [6]
  Acute upper respiratory infection, Incidence (%): 0(0.0%)
  All adverse events, Incidence (%): 2(22.2%)
  Aspartate transaminase increased, Incidence (%): 1(11.1%)
  Blood bilirubin increased, Incidence (%): 1(11.1%)
  Blood glucose increased, Incidence (%): 0(0.0%)
  Fibrinogen decreased, Incidence (%): 0(0.0%)
  White blood cell increased, Incidence (%): 0(0.0%)
[2]; [7]
  All adverse events, Severity Grade I: 2
  Aspartate transaminase increased, Severity Grade I: 0
  Aspartate transaminase increased, Severity Grade II: 0
  Aspartate transaminase increased, Severity Grade III: 0
  Blood bilirubin increased, Severity Grade I: 0
  Blood bilirubin increased, Severity Grade II: 0
  Blood bilirubin increased, Severity Grade III: 0
  Blood glucose increased, Severity Grade I: 1
  Blood glucose increased, Severity Grade II: 0
  Blood glucose increased, Severity Grade III: 0
  Fibrinogen decreased, Severity Grade I: 1
  White blood cell increased, Severity Grade I: 1
  White blood cell increased, Severity Grade II: 0
  White blood cell increased, Severity Grade III: 0
[2]; [8]
  Aspartate transaminase increased, Incidence (%): 0(0.0%)
  Blood bilirubin increased, Incidence (%): 0(0.0%)
[2]; both groups, recovered without any medical intervention
  Severity of all the AEs: mild
[2]; both groups, single oral 100 mg imrecoxib
  Gastrointestinal, cardiovascular or renal side effects observed: No concomitant gastrointestinal, cardiovascular or renal side effects
[2]; elderly group
  AEs considered to be ADRs: Increased aspartate transaminase and blood bilirubin
[2]; non-elderly and elderly healthy subjects, oral
  Tolerability: well tolerated
[2]; non-elderly group
  AEs regarded as adverse drug reaction (ADR): increased blood glucose
[3]
  IC50COX-1/IC50COX-2 value: 6.39
  IC50COX-1/IC50COX-2 value relative to celecoxib: 77%
[4]
  Dose dependence of pharmacokinetics: linear dynamic characteristics
  Tmax: about 2 hours

## CS(=O)(=O)c1ccc(C2=C(c3ccccc3)C(=O)OC2)cc1 [rofecoxib]
[3]
  IC50COX-1/IC50COX-2 value: above 213
